Read-outs that look alike come from different tables or passages of the source.
Experiments:
patients with mCRPC = conditions: sequence of ENZ followed by AA, cited from earlier work
[1] = system: CRPC cell lines MR49F, MDA-PCA-133, LNCaP; conditions: MDA-PCA-133, LNCaP (AR F876L, H874Y, T877A); cited from earlier work
patients with CRPC [2] = conditions: phase 1 study, once daily dosing; cited from earlier work
CYP17 lyase = conditions: cited from earlier work
patients with CRPC [3] = conditions: cited from earlier work; for PSA response rate: treatment naïve patients, daily cumulative doses of 600 mg or greater
[4] = system: patients with mCRPC previously treated with enzalutamide; experiment: Toxicity evaluation, adverse events graded by CTCAE version 4.0; format: in vivo, human
Method in brief: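 Adverse events in enrolled mCRPC patients were graded per NCI CTCAE v4.0 during oral dosing: twice-daily titration to 450 mg, later 750 mg or 600 mg once daily. A related Grade 3 event held treatment until recovery to Grade 1 or baseline. Investigator-discretion reductions were allowed for low-grade events. Drug was stopped for Grade 4 events, a delay over 6 weeks, or more than 2 reductions.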

[5] = system: enzalutamide-resistant cell lines (e.g. C4–2, C4–2B, MR49C, MR49F); conditions: established enzalutamide-resistant cell lines; cited from earlier work
[6] = Pharmacokinetic analysis, plasma concentrations by LC-MS/MS, noncompartmental; format: in vivo, human; conditions: for half-life / Cmax / Tmax / Vd/F: male, human, plasma; for Vd/F: Vz/F
[7] = system: patients with mCRPC previously treated with enzalutamide; experiment: Phase 2 open label study: PSA response, time to progression, overall survival; format: in vivo, human
Method in brief: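 Open-label trial in men aged 18 or older with progressive mCRPC after more than three 28-day enzalutamide cycles, split into pre- and post-docetaxel cohorts. Oral dosing without routine steroids: 150 mg twice daily titrated to 450 mg twice daily, later amended to 750 mg, then 600 mg, once daily. PSA response was a ≥50% drop from baseline at 12 weeks (PCWG2). Radiographic progression by modified RECIST 1.1. Kaplan-Meier time to progression and overall survival.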

[8] = N = 17, attribution at least possible
[9] = 600 mg oral, C1D1 (n=4), first dose
[10] = 600 mg oral, C2D1 (n=4), steady-state
[11] = 750 mg oral, C1D1 (n=3), first dose
[12] = 750 mg oral, C2D2 (n=l), steady-state
[13] = po, 600 mg, 600 mg oral, C1D1 (n=4), first dose
[14] = po, 600 mg, 600 mg oral, C2D1 (n=4), steady-state
[15] = po, 750 mg, 750 mg oral, C1D1 (n=3), first dose
[16] = po, 750 mg, 750 mg oral, C2D2 (n=l), steady-state

## CC(=O)O[C@H]1CC[C@@]2(C)C(=CC[C@@H]3[C@@H]2CC[C@]2(C)C(c4cccnc4)=CC[C@@H]32)C1 [AA, abiraterone acetate]
Patients with mCRPC; ref 39
  PSA response rate: 3%
Patients with mCRPC; ref 40
  PSA response rate: 8%

## CC(C)[C@](O)(c1ccc2cc(OC(F)F)c(OC(F)F)cc2c1)c1c[nH]nn1 [Seviteronel]
[1]
  efficacy in in vivo models: effective
Patients with CRPC [2]
  patients experiencing fatigue: 71%
  patients with blurry vision: 33%
  patients with dizziness: 52%
CYP17 lyase
  selectivity towards the CYP17 lyase over hydroxylase: approximately 10 fold
Patients with CRPC [3]; 450 mg twice daily, patients who had previously received ENZ
  PSA declines of 50% or greater: 2 of 7
Patients with CRPC [3]; pre-treated patients, Phase I study once daily dosing
  response rate: 0%
Patients with CRPC [3]; once daily dosing (N=9)
  PSA response rate: 33%
Patients with CRPC [3]; twice daily dosing (N=26)
  PSA response rate: 11%
[4]; [8]
  Blurred Vision, All Grades (Gr 1–3): 4 (24) No. Patients (%)
  Blurred Vision, Grade 1: 3 (18) No. Patients (%)
  Blurred Vision, Grade 2: 1 (6) No. Patients (%)
  Blurred Vision, Grade 3: 0 (0) No. Patients (%)
  Concentration Impairment, All Grades (Gr 1–3): 14 (82) No. Patients (%)
  Concentration Impairment, Grade 1: 9 (53) No. Patients (%)
  Concentration Impairment, Grade 2: 4 (24) No. Patients (%)
  Concentration Impairment, Grade 3: 1 (6) No. Patients (%)
  Dizziness, All Grades (Gr 1–3): 6 (35) No. Patients (%)
  Dizziness, Grade 1: 3 (18) No. Patients (%)
  Dizziness, Grade 2: 1 (6) No. Patients (%)
  Dizziness, Grade 3: 2 (12) No. Patients (%)
  Edema (limbs), All Grades (Gr 1–3): 3 (18) No. Patients (%)
  Edema (limbs), Grade 1: 2 (12) No. Patients (%)
  Edema (limbs), Grade 2: 1 (6) No. Patients (%)
  Edema (limbs), Grade 3: 0 (0) No. Patients (%)
  Fall, All Grades (Gr 1–3): 3 (18) No. Patients (%)
  Fall, Grade 1: 1 (6) No. Patients (%)
  Fall, Grade 2: 1 (6) No. Patients (%)
  Fall, Grade 3: 1 (6) No. Patients (%)
  Fatigue, All Grades (Gr 1–3): 11 (65) No. Patients (%)
  Fatigue, Grade 1: 3 (18) No. Patients (%)
  Fatigue, Grade 2: 8 (47) No. Patients (%)
  Fatigue, Grade 3: 0 (0) No. Patients (%)
  Gait Disturbance, All Grades (Gr 1–3): 3 (18) No. Patients (%)
  Gait Disturbance, Grade 1: 3 (18) No. Patients (%)
  Gait Disturbance, Grade 2: 0 (0) No. Patients (%)
  Gait Disturbance, Grade 3: 0 (0) No. Patients (%)
  Hypotension, All Grades (Gr 1–3): 4 (24) No. Patients (%)
  Hypotension, Grade 1: 1 (6) No. Patients (%)
  Hypotension, Grade 2: 2 (12) No. Patients (%)
  Hypotension, Grade 3: 1 (6) No. Patients (%)
  Malaise, All Grades (Gr 1–3): 3 (18) No. Patients (%)
  Malaise, Grade 1: 0 (0) No. Patients (%)
  Malaise, Grade 2: 3 (18) No. Patients (%)
  Malaise, Grade 3: 0 (0) No. Patients (%)
  Nausea, All Grades (Gr 1–3): 9 (53) No. Patients (%)
  Nausea, Grade 1: 7 (41) No. Patients (%)
  Nausea, Grade 2: 0 (0) No. Patients (%)
  Nausea, Grade 3: 2 (12) No. Patients (%)
  Presyncope, All Grades (Gr 1–3): 3 (18) No. Patients (%)
  Presyncope, Grade 1: 0 (0) No. Patients (%)
  Presyncope, Grade 2: 3 (18) No. Patients (%)
  Presyncope, Grade 3: 0 (0) No. Patients (%)
  Tremor, All Grades (Gr 1–3): 10 (59) No. Patients (%)
  Tremor, Grade 1: 9 (53) No. Patients (%)
  Tremor, Grade 2: 1 (6) No. Patients (%)
  Tremor, Grade 3: 0 (0) No. Patients (%)
  Vomiting, All Grades (Gr 1–3): 3 (18) No. Patients (%)
  Vomiting, Grade 1: 3 (18) No. Patients (%)
  Vomiting, Grade 2: 0 (0) No. Patients (%)
  Vomiting, Grade 3: 0 (0) No. Patients (%)
[4]; in vivo
  Grade 4 adverse events related to study treatment: No Grade 4 adverse events related to the study treatment were reported
  number of Grade 3 adverse events: nine
[4]; of 17 patients
  Concentration impairment Grade 2 or higher: 5 patients
  patients with CNS toxicities that contributed to treatment discontinuation: nine
[4]; patients receiving 750 mg once daily
  diarrhea: not reported
[4]; twice daily 450 mg or once daily 600/750 mg, without oral steroids
  tolerability: not generally well tolerated
[5]
  potency compared with AA: more potent than AA
[6]; [9]
  AUC/D (dose-normalized): 55.1 ± 7.21 mg·h/L/mg
  Cmax/D (dose-normalized): 6.77 ± 3.20 mg/L/mg
[6]; 600 mg oral, C1D1 (n=4), first dose, Dose/AUCinf
  CL/F: 18.4 ± 2.50 L/h
[6]; [10]
  AUC/D (dose-normalized): 92.3 ± 9.94 mg·h/L/mg
  Cmax/D (dose-normalized): 7.76 ± 1.93 mg/L/mg
[6]; 600 mg oral, C2D1 (n=4), steady-state, Dose/AUCtau
  CL/F: 10.9 ± 1.32 L/h
[6]; [11]
  AUC/D (dose-normalized): 58.9 ± 2.87 mg·h/L/mg
  Cmax/D (dose-normalized): 6.82 ± 2.54 mg/L/mg
[6]; 750 mg oral, C1D1 (n=3), first dose, Dose/AUCinf
  CL/F: 17.0 ± 0.84 L/h
[6]; [12]
  AUC/D (dose-normalized): 84.6 mg·h/L/mg
  Cmax/D (dose-normalized): 7.53 mg/L/mg
[6]; 750 mg oral, C2D2 (n=l), steady-state, Dose/AUCtau
  CL/F: 11.8 L/h
[6]; 6 patients, p=0.001
  increase of dose-normalized steady-state AUCτ over first dose AUCINF: 61%
[6]; Cycle 1
  dose-normalized CMAX, mean: 6.79 µg/L/mg
[6]; first dose
  dose-normalized first dose AUCINF: 56.7 µg·h/L/mg
[6]; oral, mean first dose half-life, 48-hr sampling window, range 7.9 – 23.5 hr
  half-life: 13.9 h
[6]; [13]
  Cmax: 4.07 ± 1.92 µg/mL
  Tmax: 2 h
  Vd/F: 438 ± 146 L
[6]; [14]
  Cmax: 4.66 ± 1.16 µg/mL
  Tmax: 5 ± 2.58 h
  Vd/F: 229 ± 77.7 L
[6]; po, 600 mg, T1/2, 600 mg oral, C1D1 (n=4), first dose
  half-life: 16.4 ± 4.78 h
[6]; po, 600 mg, T1/2, 600 mg oral, C2D1 (n=4), steady-state
  half-life: 14.8 ± 5.94 h
[6]; [15]
  Cmax: 5.11 ± 1.9 µg/mL
  Tmax: 2 ± 1.7 h
  Vd/F: 260 ± 121 L
[6]; [16]
  Cmax: 5.65 µg/mL
  Tmax: 2 h
  Vd/F: 312 L
[6]; po, 750 mg, T1/2, 750 mg oral, C1D1 (n=3), first dose
  half-life: 10.5 ± 4.35 h
[6]; po, 750 mg, T1/2, 750 mg oral, C2D2 (n=l), steady-state
  half-life: 18.3 h
[6]; once daily dosing
  time to reach 97% steady-state: 69.5 h
[6]; once daily dosing until steady-state
  expected accumulation above first-dose: 43%
[6]; p=0.44
  increase of steady-state dose-normalized CMAX over Cycle 1: 20%
[6]; single oral dose 600mg or 750mg with food
  start of apparent monophasic elimination post dose: 2 to 4 h
[6]; steady-state
  dose-normalized CMAX, mean: 8.16 µg/L/mg
  dose-normalized steady-state AUCτ: 91.3 µg·h/L/mg
[7]; all 17 patients, after 12 weeks of seviteronel, PCWG2 criteria
  rate of significant PSA response (≥ 50% decrease in baseline serum PSA): 6%
[7]; of 17 patients
  patients having documented PSA progression per PCWG2: 8 patients
[7]; one patient, pre-chemotherapy cohort, 750 mg once daily reduced to 450 mg once daily, after 11 weeks
  minimal decline in PSA: 15%
